Screening results: PubChem, Broad Institute
AF4-AF9 inh = blocks AF4 peptide binding to human AF9; AID 651704; hit rate 0.47% among 350,000; inhibition, % at 10 µM; AlphaScreen, biotin-AF4 peptide binding to FLAG-AF9;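 active = every replicate reaching a set inhibition limit, whatever the replicate mean, cut at about 25% in these data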;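 note: 0% = plate neutral control median and 100% = total signal loss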
Glyco luc inh = N-linked glycosylation inhibition; reporter increase, % at 12.5 µM; D54 ERlucT glycosylation luciferase reporter, 24 h; percent of 100 nM tunicamycin response; AID 588692; hit rate 0.23% among 360,000;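 active = mean luciferase reporter signal, scaled so untreated is 0 and the glycosylation-blocking control 100, at or above a set limit in every replicate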;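 note: luciferase carries N-glycosylation sites so blocking glycosylation raises the light; 0% = median of neutral control wells and 100% = median of 100 nM tunicamycin wells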
RAD52 anneal inh = blocks human RAD52 DNA annealing | P43351 | recombinant RAD52 DNA annealing, FRET fluorescence | inhibition, % at 18.7 µM | hit rate 0.46% among 360,000;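 active = every replicate showing at least 50% inhibition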
FN deposition inh = fibronectin deposition inhibition. AH1F fibroblasts, Alexa488-fibronectin deposition fluorescence, overnight. inhibition, % at 12.6 µM. hit rate 0.086% among 350,000. AID 743247;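 active = mean inhibition across replicates of 30% or more, regardless of how many single replicates reach that level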;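 note: positive control wells lacked labelled fibronectin entirely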
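Assay system: AH1F fibroblasts / Quantity: 10000 cells per well / Medium: DMEM plus 2% serum, read in PBS / Reagent: labelled fibronectin 24 nM / Dosing: single dose, pinned / Times: 1 h cell attachment, overnight exposure to compound and label / Signal: fluorescence, ex 485 nm, em 525 nm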
RAD54 inh = RAD54 (human) branch migration inhibition | hit rate 0.14% among 360,000 | RAD54 Holliday junction branch migration, FAM/BHQ fluorescence | inhibition, % at 10.4 µM | Q92698;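 active = mean normalized replicate activity at least 40 and at least half of replicates scoring 40 or more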;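 note: 0% = median of neutral control wells and 100% = median of positive control wells; inhibitors cause a drop in the FAM fluorescence signal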
Target sequence (Q92698 whole entry, looked up): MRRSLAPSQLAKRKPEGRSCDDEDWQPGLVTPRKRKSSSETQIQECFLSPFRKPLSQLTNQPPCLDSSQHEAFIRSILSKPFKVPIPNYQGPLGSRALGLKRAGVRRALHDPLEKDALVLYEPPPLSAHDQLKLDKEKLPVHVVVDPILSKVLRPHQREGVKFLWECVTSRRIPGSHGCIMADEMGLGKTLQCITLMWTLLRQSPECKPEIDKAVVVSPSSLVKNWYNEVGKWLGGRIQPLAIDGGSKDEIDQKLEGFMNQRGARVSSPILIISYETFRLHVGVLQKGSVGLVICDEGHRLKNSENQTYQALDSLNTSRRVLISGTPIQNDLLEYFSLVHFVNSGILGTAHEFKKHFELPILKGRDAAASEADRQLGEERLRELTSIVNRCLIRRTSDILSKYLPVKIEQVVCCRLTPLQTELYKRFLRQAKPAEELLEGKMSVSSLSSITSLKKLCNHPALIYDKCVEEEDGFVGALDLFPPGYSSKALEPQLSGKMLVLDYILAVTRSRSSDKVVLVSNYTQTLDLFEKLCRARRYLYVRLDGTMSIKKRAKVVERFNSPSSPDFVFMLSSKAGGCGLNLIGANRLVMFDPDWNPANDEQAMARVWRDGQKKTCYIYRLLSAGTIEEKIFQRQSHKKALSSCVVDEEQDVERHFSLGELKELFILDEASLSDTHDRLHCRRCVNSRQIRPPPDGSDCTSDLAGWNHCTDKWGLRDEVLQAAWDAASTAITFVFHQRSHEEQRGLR
NSD2 inh = blocks human histone methyltransferase NSD2; O96028; NSD2 peptide methylation, AlphaScreen, 120 min; inhibition, % at 12.5 µM; hit rate 0.54% among 310,000; AID 743445; in the data active = inhibition above about 50%
* = called active by the depositor; . = no result given; ! = a repeat was not active. This is a sample that favours compounds with a hit; in the whole collection about 1.2% have one here.

SMILES	AF4-AF9 inh	Glyco luc inh	RAD52 anneal inh	FN deposition inh	RAD54 inh	NSD2 inh
Nc1ccc(Br)c2cccnc12	0	14	6	-11	.	99*
O=C(Nc1cccc(Cl)c1N1CCOCC1)c1ccco1	2	0	-2	0	-2	-6
O=C(Nc1ccc(C(F)(F)F)cc1)N1[C@@H]2CNC[C@H]1C2c1ccc(-c2ccc(F)cc2)cc1 (some centres undefined)	-5	.	61*	-3	.	.
CCC(=O)Nc1ccc2c(c1)C(=O)N(C)C[C@H](OC)[C@H](C)CN(Cc1ccncc1)[C@H](C)CO2	-3	.	-17	-2	-11	.
CO[C@H](CN(C)C(=O)Nc1ccc(C(F)(F)F)cc1)[C@H](C)CN(Cc1ccccc1Cl)[C@H](C)CO	1	.	-2	18	-8	.
O=C(Nc1cccc(C(F)(F)F)c1)c1cc(S(=O)(=O)N2CCCCC2)ccc1N1CCOCC1	.	-6	.	.	6	1
O=C(Nc1ccccc1)c1c(F)c(F)c(F)c(F)c1F	-43	4	-12	.	3	-3
COc1ccc2c3c([nH]c2c1)[C@H](CO)NCC31CN(C(=O)C2CC2)C1	-2	.	12	.	.	.
CCCNC(=O)C[C@@H]1CC[C@H]2[C@@H](COc3ccc(NC(=O)c4ccc(C(F)(F)F)cc4)cc3C(=O)N2C)O1	1	.	6	-5	-8	.
Cc1ccc(-c2nn3c(C)nnc3c3ccccc23)cc1S(=O)(=O)NCCO	-9	12	-2	-3	.	0
COc1ccc(C)c2sc(N(CCCN(C)C)C(=O)c3ccc(S(=O)(=O)N4CCc5ccccc5C4)cc3)nc12	-7	-12	95*	6	-1	1
Cc1ccc(C(=O)N/C(=C\c2cccs2)C(=O)NCCc2c[nH]c3ccccc23)cc1	.	42*	.	.	.	-2
O=[N+]([O-])c1ccc(Nc2ccccc2)c2nonc12	6	-1	-49	2	-18	24
CC(C)C(=O)N1CCN(c2ccc(NC(=O)c3ccc([N+](=O)[O-])o3)cc2Cl)CC1	5	-6	-8	37*	.	12
O=C(NC1CCCCC1)[C@H]1[C@H](CO)[C@H]2Cn3c(cccc3=O)[C@H]2N1CC1CCCC1	-4	.	-8	-15	.	.
C[C@@H](NC(=O)C[C@@H]1C[C@@H]2c3cc(NC(=O)NC4CCCC4)ccc3O[C@@H]2[C@H](CO)O1)c1ccccc1	.	.	.	-23	.	.
CCn1c(C)nc2cc(C(=O)NN=Cc3ccc([N+](=O)[O-])cc3)ccc21	0	0	-2	31*	0	-3
N#Cc1cccc(-c2ccc(C3[C@@H]4CN(C(=O)Nc5ccc6c(c5)OCO6)C[C@H]3N4)cc2)c1 (some centres undefined)	13	.	55*	-5	.	.
COc1ccccc1N(C(=O)CCl)c1cn(C(C)=O)c2ccccc12	5	-7	2	-1	9	1
CC(=O)Nc1ccc(/C=C(\C#N)C(=O)NCc2ccccc2)cc1	-1	4	-13	33*	-1	0
N#Cc1cccc(-c2ccc(C3[C@H]4CNC[C@@H]3N4Cc3cc(F)ccc3F)cc2)c1 (some centres undefined)	0	.	36	-3	.	.
O=C(Nc1ccc(F)cc1)N1CCCCN2[C@H](C1)[C@@H](c1ccc(-c3ccccc3F)cc1)[C@@H]2CO	-1	.	55*	.	2	.
Cn1nc(C(F)(F)F)c(/C=N/OCc2c(Cl)cccc2Cl)c1Cl	.	-2	.	14	-9	-5
COc1cccc(NC(=O)COC(=O)c2c(NC(C)=O)sc(C)c2C)c1	2	-1	-21	4	-5	-1
CC(=O)Nc1ccc(NC2=CC(=O)c3ccccc3C2=O)cc1	-1	-2	-1	4	-7	11
SMILES	AF4-AF9 inh	Glyco luc inh	RAD52 anneal inh	FN deposition inh	RAD54 inh	NSD2 inh
C(=N\Nc1nc2ccccc2[nH]1)/c1ccc2ncccc2c1	.	45*	-7	8	-5	.
C[C@@H]1CN([C@H](C)CO)C(=O)c2cc(N(C)C)ccc2O[C@H]1CN(C)Cc1ccc(Cl)c(Cl)c1	28*	.	-3	1	7	.
Cc1ccc2[nH]c(=O)c(C3C(C#N)=C(N)Oc4c3ccc3cccnc43)cc2c1 (centres undefined)	.	-8	.	3	8	3
Cc1noc(C)c1S(=O)(=O)N(C)C[C@@H]1Oc2ccc(NS(=O)(=O)c3ccccc3)cc2CC(=O)N([C@H](C)CO)C[C@H]1C	4	.	3	.	-7	.
Oc1ccc(/C=N/N2CCCCC2)c(O)c1O	-13	1	-54	0	9	21
CCCN1CCC(=O)N([C@H](CN=[N+]=[N-])Cc2ccccc2)CC1	43*	-1	-29	-4	-1	.
O=C(CSc1nc2ccccc2c(=O)n1-c1ccccc1F)Nc1ccc2c(c1)CCC2	1	-5	-14	31*	18	-4
COc1ccc(CCNC(=O)c2cc(-c3ccco3)on2)cc1OC	-3	63*	-34	-2	-18	-4
ON=C1c2cc(OCCN3CCCCC3)ccc2-c2ccc(OCCN3CCCCC3)cc21	.	6	.	.	86*	.
O=C(OCC(=O)N1CCCCC1)c1ccc2c(c1)C(=O)N(Cc1ccco1)C2=O	3	1	-4	-1	3	5
COc1cccc(C(NC(C)=O)c2nc(-c3ccccc3C)cs2)c1 (centres undefined)	-7	45*	-8	-2	-11	15
CC1=CC(C)(C)n2c(O)c(N=N)c3cc(C)cc1c32	26*	-1	-9	-9	-8	18
N=c1c(S(=O)(=O)c2ccc(Cl)cc2)cc2c(=O)n3ccccc3nc2n1CCc1ccccc1	1	50*	-68	-1	-21	1
CCOc1cc2c(C#N)c(N3CCCC3)nc(N)c2c(N)n1	-6	2	-16	-3	-8	.
COc1ccc2cc(C)c3nnc(SCC(=O)Nc4nc(-c5ccc(F)cc5)cs4)n3c2c1	.	38*	.	1	.	-1
COc1cccc(C(=O)Nc2cc(C)c3c(=O)oc4ccccc4c3n2)c1	43*	4	-28	0	5	.
O=C1Cc2c([nH]c3ccc([N+](=O)[O-])cc23)-c2ccccc2N1	0	88*	-1	-1	.	.
COc1ccc2c3c([nH]c2c1)[C@H](CO)N(C(=O)Nc1ccc(F)cc1)CC31CCN(Cc2cc(-c3ccccc3)on2)CC1	-1	.	0	.	.	.
C[C@@H]1CN([C@@H](C)CO)C(=O)c2cc(N(C)C)ccc2O[C@@H]1CN(C)Cc1ccc(Cl)c(Cl)c1	33*	.	0	-9	-6	.
CNC[C@H]1Oc2c(NC(=O)C3CC3)cccc2C(=O)N([C@H](C)CO)C[C@H]1C	-3	.	-4	.	-7	.
COc1ccccc1C(=O)N1C[C@@H]2[C@H](c3ccccc31)[C@@H](CO)N2C(=O)Nc1ccccc1	5	.	-21	.	-13	.
